Results on ten molecules are retold here after ChEMBL document CHEMBL1158372, “Design, synthesis, and biological evaluation of novel triazole derivatives as inhibitors of cytochrome P450 14alpha-demethylase” (2009).

Usually MIC80 stands for an inhibitory concentration at the 80% level, which refers to growth in some studies and to a panel of isolates in others. Read a high MIC80 as weaker potency.

SMILES strings stand for the structures. In brackets after ≈: the same amount, converted by molar mass.

Holding throughout (format): functional
One assay relates to Candida albicans. The experiment in a line: Antifungal activity against Candida albicans ATCC 76615 after 24 hrs by micro-broth dilution method. Particulars: ATCC 76615, 24 h. A digest of the protocol:
(§1)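 NCCLS (M27-A2) broth microdilution in 96-well format. Compounds in DMSO, serially diluted in growth medium, inoculated, incubated at 35 °C, and read at 24 h (C. albicans ATCC76615) or 72 h (Cry. neoformans ATCC32609). MIC80 is the first well with about 80% less growth than the drug-free well. Three independent runs per agent; the mean of replicates is reported.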
For orientation: Broth dilution looks for growth in wells or tubes with falling amounts of substance.

Another assay has as its system Trichophyton rubrum. The experiment in a line: Antifungal activity against Trichophyton rubrum by micro-broth dilution method. A digest of the protocol: (§2)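 Broth microdilution in 96-well plates following the NCCLS method. DMSO solutions of test agents were serially diluted in growth medium, inoculated, and incubated at 35 °C. MIC80 is the first well showing roughly 80% growth reduction versus the drug-free control. C. albicans ATCC76615 and Cry. neoformans ATCC32609 served as quality-control strains. Each test was done three times; the mean of replicates is reported.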

The subject of a further assay is Candida parapsilosis. The experiment in a line: Antifungal activity against Candida parapsilosis by micro-broth dilution method. Particulars: Lodderomyces parapsilosis. A digest of the protocol:
as §2

The next assay has as its system Candida tropicalis. As to the kind of experiment: Antifungal activity against Candida tropicalis by micro-broth dilution method. A digest of the protocol:
as §2

The test system of the next assay is Nannizzia gypsea. As to the kind of experiment: Antifungal activity against Microsporum gypseum by micro-broth dilution method. A digest of the protocol:
as §2

The test system of another assay is Pichia kudriavzevii. The experiment in a line: Antifungal activity against Candida krusei by micro-broth dilution method. A digest of the protocol:
as §2

A further assay relates to Aspergillus fumigatus. As to the kind of experiment: Antifungal activity against Aspergillus fumigatus by micro-broth dilution method. A digest of the protocol: as §2
Another assay deals with Cryptococcus neoformans. The experiment in a line: Antifungal activity against Cryptococcus neoformans ATCC 32609 after 72 hrs by micro-broth dilution method. Particulars: ATCC 32609, 72 h. A digest of the protocol:
as §1

`C=CCN(Cc1ccc(C(=O)Oc2ccc(C(=O)OCCC)cc2)cc1)CC(O)(Cn1cncn1)c1ccc(F)cc1F` (stereo not given): the MIC80 worked out at 1 µg/mL (≈ 1.69 µM) against Candida albicans; 1 µg/mL (≈ 1.69 µM) in the assay with Trichophyton rubrum; 0.25 µg/mL (≈ 0.423 µM) against Candida parapsilosis; 0.25 µg/mL (≈ 0.423 µM) against Candida tropicalis; 1 µg/mL (≈ 1.69 µM) against Nannizzia gypsea; 4 µg/mL (≈ 6.77 µM) against Pichia kudriavzevii. Besides, the MIC80 with Aspergillus fumigatus is greater than 64 µg/mL; in the assay on Cryptococcus neoformans it was 4 µg/mL (≈ 6.77 µM).

In the case of `C=CCN(Cc1ccccc1)CC(O)(Cn1cncn1)c1ccc(F)cc1F` (stereo not given), the MIC80 in the assay on Candida albicans was found to be 0.0039 µg/mL (≈ 0.0101 µM); in the assay on Trichophyton rubrum, 0.25 µg/mL (≈ 0.65 µM); against Candida parapsilosis, 0.0625 µg/mL (≈ 0.163 µM); in the assay with Candida tropicalis it was 0.0625 µg/mL (≈ 0.163 µM); in the assay on Nannizzia gypsea it was 0.0039 µg/mL (≈ 0.0101 µM); with Pichia kudriavzevii it was 0.0625 µg/mL (≈ 0.163 µM). For the same molecule, the MIC80 in the assay on Aspergillus fumigatus is greater than 64 µg/mL; in the assay with Cryptococcus neoformans, 0.0625 µg/mL (≈ 0.163 µM).

In the case of `C=CCN(Cc1ccc(Cl)cc1)CC(O)(Cn1cncn1)c1ccc(F)cc1F` (stereo not given), the MIC80 against Candida albicans was 0.25 µg/mL (≈ 0.597 µM); with Trichophyton rubrum, 0.25 µg/mL (≈ 0.597 µM); in the assay on Candida parapsilosis, 0.25 µg/mL (≈ 0.597 µM); with Candida tropicalis, 0.25 µg/mL (≈ 0.597 µM); with Nannizzia gypsea, 0.0625 µg/mL (≈ 0.149 µM); in the assay on Pichia kudriavzevii, 0.0625 µg/mL (≈ 0.149 µM). The MIC80 with Aspergillus fumigatus was 16 µg/mL (≈ 38.2 µM); against Cryptococcus neoformans, 0.25 µg/mL (≈ 0.597 µM).

Turning to `C=CCN(Cc1ccc(C(=O)Oc2ccccc2C(=O)OC)cc1)CC(O)(Cn1cncn1)c1ccc(F)cc1F` (stereo not given), the MIC80 with Candida albicans turned out to be 0.0625 µg/mL (≈ 0.111 µM); against Trichophyton rubrum, 64 µg/mL (≈ 114 µM); in the assay on Candida parapsilosis, 4 µg/mL (≈ 7.11 µM); against Candida tropicalis, 16 µg/mL (≈ 28.4 µM); against Nannizzia gypsea it was 4 µg/mL (≈ 7.11 µM); with Pichia kudriavzevii, 16 µg/mL (≈ 28.4 µM). Moreover, the MIC80 against Aspergillus fumigatus and in the assay with Cryptococcus neoformans was greater than 64 µg/mL in each case.

Regarding `C=CCN(Cc1ccc(C(=O)OCCCC)cc1)CC(O)(Cn1cncn1)c1ccc(F)cc1F` (stereo not given), the MIC80 came out at 0.25 µg/mL (≈ 0.516 µM) against Candida albicans; 1 µg/mL (≈ 2.06 µM) in the assay with Trichophyton rubrum; 1 µg/mL (≈ 2.06 µM) in the assay on Candida parapsilosis; 1 µg/mL (≈ 2.06 µM) in the assay on Candida tropicalis; 1 µg/mL (≈ 2.06 µM) with Nannizzia gypsea; 1 µg/mL (≈ 2.06 µM) in the assay on Pichia kudriavzevii. The MIC80 is greater than 64 µg/mL in the assay with Aspergillus fumigatus and 1 µg/mL (≈ 2.06 µM) in the assay with Cryptococcus neoformans.

`C=CCN(Cc1ccc(C(=O)OCCCCC)cc1)CC(O)(Cn1cncn1)c1ccc(F)cc1F` (stereo not given): the MIC80 turned out to be 1 µg/mL (≈ 2.01 µM) against Candida albicans; 0.25 µg/mL (≈ 0.501 µM) in the assay with Trichophyton rubrum; 1 µg/mL (≈ 2.01 µM) with Candida parapsilosis; 1 µg/mL (≈ 2.01 µM) in the assay with Candida tropicalis; 1 µg/mL (≈ 2.01 µM) in the assay with Nannizzia gypsea; 1 µg/mL (≈ 2.01 µM) against Pichia kudriavzevii. In addition, the MIC80 was greater than 64 µg/mL with Aspergillus fumigatus and 1 µg/mL (≈ 2.01 µM) with Cryptococcus neoformans.

Turning to `C=CCN(Cc1ccc(CC)cc1)CC(O)(Cn1cncn1)c1ccc(F)cc1F` (stereo not given), the MIC80 was 0.25 µg/mL (≈ 0.606 µM) in the assay with Candida albicans; 1 µg/mL (≈ 2.42 µM) with Trichophyton rubrum; 1 µg/mL (≈ 2.42 µM) in the assay with Candida parapsilosis; 0.0156 µg/mL (≈ 0.0378 µM) against Candida tropicalis; 0.0625 µg/mL (≈ 0.152 µM) against Nannizzia gypsea; 0.25 µg/mL (≈ 0.606 µM) in the assay on Pichia kudriavzevii. Moreover, the figures for the MIC80 in the assay with Aspergillus fumigatus and against Cryptococcus neoformans were greater than 64 µg/mL and 0.25 µg/mL (≈ 0.606 µM), respectively.

In the case of `C=CCN(Cc1ccc(F)cc1)CC(O)(Cn1cncn1)c1ccc(F)cc1F` (stereo not given), the MIC80 with Candida albicans is 0.0156 µg/mL (≈ 0.0388 µM); in the assay with Trichophyton rubrum, 1 µg/mL (≈ 2.48 µM); in the assay on Candida parapsilosis it was 0.0625 µg/mL (≈ 0.155 µM); in the assay on Candida tropicalis, 0.0625 µg/mL (≈ 0.155 µM); in the assay with Nannizzia gypsea it was 0.0156 µg/mL (≈ 0.0388 µM); against Pichia kudriavzevii it was 0.0625 µg/mL (≈ 0.155 µM). The MIC80 was greater than 64 µg/mL with Aspergillus fumigatus and 0.0625 µg/mL (≈ 0.155 µM) in the assay on Cryptococcus neoformans.

Turning to `C=CCN(Cc1ccc(C(=O)OCC(C)C)cc1)CC(O)(Cn1cncn1)c1ccc(F)cc1F` (stereo not given), the MIC80 is 1 µg/mL (≈ 2.06 µM) against Candida albicans; 0.0625 µg/mL (≈ 0.129 µM) with Trichophyton rubrum; 0.25 µg/mL (≈ 0.516 µM) in the assay with Candida parapsilosis; 1 µg/mL (≈ 2.06 µM) in the assay with Candida tropicalis; 0.25 µg/mL (≈ 0.516 µM) against Nannizzia gypsea; 1 µg/mL (≈ 2.06 µM) in the assay with Pichia kudriavzevii. Moreover, the figures for the MIC80 in the assay on Aspergillus fumigatus and in the assay on Cryptococcus neoformans were greater than 64 µg/mL and 1 µg/mL (≈ 2.06 µM), respectively.

Consider `C=CCN(Cc1ccccc1Cl)CC(O)(Cn1cncn1)c1ccc(F)cc1F` (stereo not given), for which the MIC80 in the assay with Candida albicans was 0.0156 µg/mL (≈ 0.0372 µM); against Trichophyton rubrum, 1 µg/mL (≈ 2.39 µM); against Candida parapsilosis it was 0.0625 µg/mL (≈ 0.149 µM); with Candida tropicalis, 0.25 µg/mL (≈ 0.597 µM); with Nannizzia gypsea it was 0.0625 µg/mL (≈ 0.149 µM); against Pichia kudriavzevii it was 0.0625 µg/mL (≈ 0.149 µM). The MIC80 against Aspergillus fumigatus is greater than 64 µg/mL; against Cryptococcus neoformans, 0.25 µg/mL (≈ 0.597 µM).
